Activity calls are given as the source filed them. No cut-off for these calls is given here.
How the values were obtained:
[1] = AUC in CD-1 mouse at 2 mg/kg, ip measured up to 24 hrs by LC-MS/MS; type: ADME, organism-based; set-up: route intraperitoneal, dose 2 mg/kg, time <=24; conditions: in vivo
Method in brief: (§1)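 CD-1 mice given a single 2 mg/kg dose i.p. or i.v. (n = 3 per group). Blood sampled at 0, 0.083, 0.25, 0.5, 1, 2, 4, 6, 8 and 24 h and centrifuged for plasma, with internal standard added. Plasma deproteinized with methanol/acetonitrile (1:1), supernatant diluted with acetonitrile/water, and compound measured by LC/MS/MS.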

Jurkat = assay: Antiproliferative activity against human Jurkat cells assessed as reduction in cell viability incubated for 6 days by CCK8 assay
[2] = Half life in CD-1 mouse at 2 mg/kg, iv measured up to 24 hrs by LC-MS/MS; type: ADME, organism-based; conditions: in vivo; method in brief: as §1
[3] = target: Histone-lysine N-methyltransferase 2A (Homo sapiens, UniProt Q03164); assay: Inhibition of MLLI (unknown origin) using SAM as substrate preincubated for 10 mins followed by substrate addition measured after 4 hrs by HTRF method
Method in brief: (§2)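 HTRF assay: inhibitor plus enzyme preincubated 10 min at room temperature, then peptide/SAM mix added and incubated at room temperature. Antibody and SA-XL665 detection mix added for 1 h in subdued light. Emission read at 665 and 620 nm; IC50 from two separate experiments.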

[4] = Cmax in CD-1 mouse at 2 mg/kg, ip measured up to 24 hrs by LC-MS/MS; type: ADME, organism-based; set-up: route intraperitoneal, dose 2 mg/kg, time <=24; conditions: in vivo; method in brief: as §1
HL-60 = assay: Antiproliferative activity against human HL-60 cells assessed as reduction in cell viability incubated for 6 days by CCK8 assay
U2932 = assay: Antiproliferative activity against human U2932 cells assessed as reduction in cell viability incubated for 6 days by CCK8 assay
WSUDLCL2 = assay: Antiproliferative activity against human WSUDLCL2 cells assessed as reduction in cell viability incubated for 6 days by CCK8 assay
RS4-11 [5] = assay: Toxicity in SCID mouse xenografted with human RS4-11 cells assessed as body weight LOSS at 25 to 50 mg/kg, ip qd administered consecutively for 21 days; type: functional, organism-based; conditions: dose 25-50 mg/kg, time 21.0 day
Method in brief: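 Female SCID mice, 4 weeks old, implanted subcutaneously in the flank with 1 × 10⁷ RS4:11 cells in 0.2 mL PBS. At about 100 mm³, groups of n = 8 received 25 or 50 mg/kg or vehicle intraperitoneally once daily for 21 days. Body weight and tumors measured twice weekly.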

NCI-H929 = assay: Antiproliferative activity against human NCI-H929 cells assessed as reduction in cell viability incubated for 6 days by CCK8 assay
RS4-11 [6] = assay: Antitumor activity against human RS4-11 cells xenografted in SCID mouse assessed as tumor growth inhibition at 50 mg/kg, ip qd administered consecutively for 21 days relative to control; conditions: RS4-11, ip, 504 h, read-out: TGI
[7] = target: Histone-lysine N-methyltransferase SETD2 (Homo sapiens, UniProt Q9BYW2); assay: Inhibition of SETD2 (unknown origin) using SAM as substrate preincubated for 10 mins followed by substrate addition measured after 4 hrs by AlphaLISA method
[8] = AUC in CD-1 mouse at 2 mg/kg, iv measured up to 24 hrs by LC-MS/MS; type: ADME, organism-based; set-up: route intravenous, dose 2 mg/kg, time <=24; conditions: in vivo; method in brief: as §1
Pfeiffer = assay: Antiproliferative activity against human Pfeiffer cells assessed as reduction in cell viability incubated for 6 days by CCK8 assay
[9] = target: Histone-lysine N-methyltransferase, H3 lysine-79 specific (Homo sapiens, UniProt Q8TEK3); assay: Inhibition of DOT1L (unknown origin) using SAM as substrate preincubated for 10 mins followed by substrate addition measured after 4 hrs by AlphaLISA method
MV4-11 [10] = assay: cells; conditions: Homo sapiens, MV4-11, 72 h, read-out: Activity
MOLT-4 = assay: Antiproliferative activity against human MOLT-4 cells assessed as reduction in cell viability incubated for 6 days by CCK8 assay
[11] = target: Histone-lysine N-methyltransferase NSD2 (Homo sapiens, UniProt O96028, E1009K); assay: Inhibition of NSD2 E1009K mutant (unknown origin) using SAM as substrate preincubated for 10 mins followed by substrate addition measured after 4 hrs by AlphaLISA method
[12] = Inhibition of MET transcriptional activity in human KMS-11 cells assessed as reduction in H3K36 methylation at 10 uM measured after 72 hrs by chip q-PCR analysis
[13] = MRT in CD-1 mouse at 2 mg/kg, iv measured up to 24 hrs by LC-MS/MS; type: ADME, organism-based; conditions: in vivo
Method in brief: (§3)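 CD-1 mice dosed at 2 mg/kg i.p. or i.v., n = 3 per group. Blood sampled at 0, 0.083, 0.25, 0.5, 1, 2, 4, 6, 8 and 24 h and spun for plasma. Internal standard added, deproteinized with methanol/acetonitrile (1:1), supernatant diluted and analysed by LC/MS/MS.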

RS4-11 [14] = assay: Antitumor activity against human RS4-11 cells xenografted in SCID mouse assessed as tumor growth inhibition at 25 mg/kg, ip qd administered consecutively for 21 days relative to control; conditions: RS4-11, ip, 504 h, read-out: TGI
[15] = target: Protein arginine N-methyltransferase 5 (Homo sapiens, UniProt O14744); assay: Inhibition of PRMT5 (unknown origin) using SAM as substrate preincubated for 10 mins followed by substrate addition measured after 4 hrs by AlphaLISA method
OCI-AML-5 = assay: Antiproliferative activity against human OCI-AML5 cells assessed as reduction in cell viability incubated for 6 days by CCK8 assay
RS4-11 [16] = assay: Antiproliferative activity against human RS4-11 cells assessed as reduction in cell viability at 1 to 100 uM by CCK8 assay; type: functional, cell-based; conditions: dose 1-100 µM, time 6.0 day, TDE = time-dependent effect
[17] = Half life in CD-1 mouse at 2 mg/kg, ip measured up to 24 hrs by LC-MS/MS; type: ADME, organism-based; conditions: in vivo; method in brief: as §1
[18] = target: Histone-arginine methyltransferase CARM1 (Homo sapiens, UniProt Q86X55); assay: Inhibition of PRMT4 (unknown origin) using SAM as substrate preincubated for 10 mins followed by substrate addition measured after 4 hrs by AlphaLISA method
[19] = Tmax in CD-1 mouse at 2 mg/kg, ip measured up to 24 hrs by LC-MS/MS; type: ADME, organism-based; conditions: in vivo; method in brief: as §3
MV4-11 [20] = assay: cells; conditions: Homo sapiens, MV4-11, 72 h, read-out: Activity; remark: listed apart in the source
OPM-2 = assay: Antiproliferative activity against human OPM-2 cells assessed as reduction in cell viability incubated for 6 days by CCK8 assay
[21] = target: Histone-lysine N-methyltransferase EZH2 (Homo sapiens, UniProt Q15910); assay: Inhibition of EZH2 (unknown origin) using SAM as substrate preincubated for 10 mins followed by substrate addition measured after 4 hrs by HTRF method; method in brief: as §2
Sequence of Histone-lysine N-methyltransferase EZH2 (Q15910 whole entry): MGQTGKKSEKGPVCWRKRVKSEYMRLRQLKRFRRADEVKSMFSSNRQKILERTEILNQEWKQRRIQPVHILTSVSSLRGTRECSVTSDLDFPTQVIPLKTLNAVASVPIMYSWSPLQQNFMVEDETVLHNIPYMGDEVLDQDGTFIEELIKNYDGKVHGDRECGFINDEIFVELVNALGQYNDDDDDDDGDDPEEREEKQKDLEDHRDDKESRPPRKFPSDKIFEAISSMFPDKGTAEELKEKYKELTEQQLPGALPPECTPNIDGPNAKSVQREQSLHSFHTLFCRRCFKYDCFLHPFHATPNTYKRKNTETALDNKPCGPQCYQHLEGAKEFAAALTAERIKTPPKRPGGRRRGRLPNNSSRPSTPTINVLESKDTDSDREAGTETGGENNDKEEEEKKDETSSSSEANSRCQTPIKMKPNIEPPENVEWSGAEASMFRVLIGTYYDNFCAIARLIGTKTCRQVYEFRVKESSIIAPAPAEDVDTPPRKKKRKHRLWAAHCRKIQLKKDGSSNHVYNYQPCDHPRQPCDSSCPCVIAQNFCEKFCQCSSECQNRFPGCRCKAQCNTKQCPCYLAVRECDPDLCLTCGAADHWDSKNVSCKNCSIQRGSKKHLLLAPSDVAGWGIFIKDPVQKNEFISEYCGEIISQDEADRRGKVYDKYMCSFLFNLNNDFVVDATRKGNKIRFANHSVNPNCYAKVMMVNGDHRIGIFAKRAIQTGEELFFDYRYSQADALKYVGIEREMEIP

Sequence of Protein arginine N-methyltransferase 5 (O14744 whole entry): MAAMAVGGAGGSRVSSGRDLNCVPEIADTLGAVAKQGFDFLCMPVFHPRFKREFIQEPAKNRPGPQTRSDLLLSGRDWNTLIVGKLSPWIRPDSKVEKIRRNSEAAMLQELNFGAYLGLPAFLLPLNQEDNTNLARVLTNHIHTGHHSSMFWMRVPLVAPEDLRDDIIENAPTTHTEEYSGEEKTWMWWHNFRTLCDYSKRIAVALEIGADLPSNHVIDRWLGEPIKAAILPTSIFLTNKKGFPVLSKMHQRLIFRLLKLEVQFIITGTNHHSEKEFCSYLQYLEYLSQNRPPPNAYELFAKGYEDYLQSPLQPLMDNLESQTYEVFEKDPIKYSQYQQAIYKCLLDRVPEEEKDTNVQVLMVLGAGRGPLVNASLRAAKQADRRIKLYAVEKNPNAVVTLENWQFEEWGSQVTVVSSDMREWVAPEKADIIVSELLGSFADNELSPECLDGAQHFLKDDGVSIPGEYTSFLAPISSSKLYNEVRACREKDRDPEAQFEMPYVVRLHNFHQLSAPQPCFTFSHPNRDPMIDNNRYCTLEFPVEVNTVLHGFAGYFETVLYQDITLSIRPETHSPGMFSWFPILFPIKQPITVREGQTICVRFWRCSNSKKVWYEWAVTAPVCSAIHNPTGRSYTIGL
Sequence of Histone-lysine N-methyltransferase, H3 lysine-79 specific (Q8TEK3 whole entry): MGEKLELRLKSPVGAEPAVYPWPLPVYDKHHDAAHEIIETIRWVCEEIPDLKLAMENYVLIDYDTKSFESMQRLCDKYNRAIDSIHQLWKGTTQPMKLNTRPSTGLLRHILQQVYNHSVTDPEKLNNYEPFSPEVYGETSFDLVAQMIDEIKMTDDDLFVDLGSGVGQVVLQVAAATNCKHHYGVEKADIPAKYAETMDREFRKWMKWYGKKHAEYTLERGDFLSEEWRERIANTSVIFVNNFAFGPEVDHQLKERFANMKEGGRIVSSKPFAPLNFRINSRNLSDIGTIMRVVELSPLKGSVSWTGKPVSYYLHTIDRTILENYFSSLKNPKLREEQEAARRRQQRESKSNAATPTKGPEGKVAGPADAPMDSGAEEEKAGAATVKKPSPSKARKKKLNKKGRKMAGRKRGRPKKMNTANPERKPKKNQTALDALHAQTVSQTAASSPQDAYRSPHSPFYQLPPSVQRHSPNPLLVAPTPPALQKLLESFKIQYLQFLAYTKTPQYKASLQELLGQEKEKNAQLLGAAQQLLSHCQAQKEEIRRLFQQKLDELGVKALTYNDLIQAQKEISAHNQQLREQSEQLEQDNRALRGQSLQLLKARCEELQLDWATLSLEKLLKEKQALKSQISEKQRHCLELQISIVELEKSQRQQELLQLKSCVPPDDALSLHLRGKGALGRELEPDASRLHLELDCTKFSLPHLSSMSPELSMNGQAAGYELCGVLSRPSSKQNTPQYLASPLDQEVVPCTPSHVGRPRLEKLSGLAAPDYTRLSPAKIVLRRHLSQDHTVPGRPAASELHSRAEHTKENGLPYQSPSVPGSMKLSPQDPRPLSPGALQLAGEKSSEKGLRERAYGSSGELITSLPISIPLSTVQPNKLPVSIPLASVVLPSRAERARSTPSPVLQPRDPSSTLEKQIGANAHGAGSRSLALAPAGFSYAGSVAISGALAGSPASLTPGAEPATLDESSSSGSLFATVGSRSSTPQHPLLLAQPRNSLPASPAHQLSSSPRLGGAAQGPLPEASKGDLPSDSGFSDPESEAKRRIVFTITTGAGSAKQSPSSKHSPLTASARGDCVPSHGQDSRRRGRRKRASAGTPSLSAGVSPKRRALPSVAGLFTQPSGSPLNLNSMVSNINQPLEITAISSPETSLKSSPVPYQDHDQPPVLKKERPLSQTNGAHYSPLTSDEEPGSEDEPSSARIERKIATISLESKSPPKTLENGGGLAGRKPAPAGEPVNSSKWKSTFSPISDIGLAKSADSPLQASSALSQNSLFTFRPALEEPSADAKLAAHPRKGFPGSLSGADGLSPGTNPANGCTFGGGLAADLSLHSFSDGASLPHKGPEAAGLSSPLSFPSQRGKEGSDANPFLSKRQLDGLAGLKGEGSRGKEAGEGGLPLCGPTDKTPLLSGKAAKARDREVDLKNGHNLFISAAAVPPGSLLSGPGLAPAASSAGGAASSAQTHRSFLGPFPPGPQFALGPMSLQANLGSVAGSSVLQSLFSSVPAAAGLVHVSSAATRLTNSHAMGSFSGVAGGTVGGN
Sequence of Histone-arginine methyltransferase CARM1 (Q86X55 whole entry): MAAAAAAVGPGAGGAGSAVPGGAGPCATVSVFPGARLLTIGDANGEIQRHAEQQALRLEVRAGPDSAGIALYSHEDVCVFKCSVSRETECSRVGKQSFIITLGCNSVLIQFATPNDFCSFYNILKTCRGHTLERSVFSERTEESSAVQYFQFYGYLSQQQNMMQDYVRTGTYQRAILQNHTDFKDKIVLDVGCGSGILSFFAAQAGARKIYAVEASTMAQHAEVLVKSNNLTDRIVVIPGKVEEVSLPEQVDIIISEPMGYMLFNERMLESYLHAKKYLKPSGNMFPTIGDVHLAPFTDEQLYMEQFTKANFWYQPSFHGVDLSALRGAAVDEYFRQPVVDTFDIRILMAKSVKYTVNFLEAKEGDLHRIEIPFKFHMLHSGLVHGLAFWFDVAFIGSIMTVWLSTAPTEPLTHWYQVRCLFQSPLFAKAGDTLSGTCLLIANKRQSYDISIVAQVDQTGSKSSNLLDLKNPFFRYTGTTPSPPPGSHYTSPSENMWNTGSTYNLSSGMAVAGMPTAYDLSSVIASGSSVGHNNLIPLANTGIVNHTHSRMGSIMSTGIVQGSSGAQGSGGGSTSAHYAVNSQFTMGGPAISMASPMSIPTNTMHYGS
Sequence of Histone-lysine N-methyltransferase NSD2 (O96028 whole entry, looked up, stated change not applied): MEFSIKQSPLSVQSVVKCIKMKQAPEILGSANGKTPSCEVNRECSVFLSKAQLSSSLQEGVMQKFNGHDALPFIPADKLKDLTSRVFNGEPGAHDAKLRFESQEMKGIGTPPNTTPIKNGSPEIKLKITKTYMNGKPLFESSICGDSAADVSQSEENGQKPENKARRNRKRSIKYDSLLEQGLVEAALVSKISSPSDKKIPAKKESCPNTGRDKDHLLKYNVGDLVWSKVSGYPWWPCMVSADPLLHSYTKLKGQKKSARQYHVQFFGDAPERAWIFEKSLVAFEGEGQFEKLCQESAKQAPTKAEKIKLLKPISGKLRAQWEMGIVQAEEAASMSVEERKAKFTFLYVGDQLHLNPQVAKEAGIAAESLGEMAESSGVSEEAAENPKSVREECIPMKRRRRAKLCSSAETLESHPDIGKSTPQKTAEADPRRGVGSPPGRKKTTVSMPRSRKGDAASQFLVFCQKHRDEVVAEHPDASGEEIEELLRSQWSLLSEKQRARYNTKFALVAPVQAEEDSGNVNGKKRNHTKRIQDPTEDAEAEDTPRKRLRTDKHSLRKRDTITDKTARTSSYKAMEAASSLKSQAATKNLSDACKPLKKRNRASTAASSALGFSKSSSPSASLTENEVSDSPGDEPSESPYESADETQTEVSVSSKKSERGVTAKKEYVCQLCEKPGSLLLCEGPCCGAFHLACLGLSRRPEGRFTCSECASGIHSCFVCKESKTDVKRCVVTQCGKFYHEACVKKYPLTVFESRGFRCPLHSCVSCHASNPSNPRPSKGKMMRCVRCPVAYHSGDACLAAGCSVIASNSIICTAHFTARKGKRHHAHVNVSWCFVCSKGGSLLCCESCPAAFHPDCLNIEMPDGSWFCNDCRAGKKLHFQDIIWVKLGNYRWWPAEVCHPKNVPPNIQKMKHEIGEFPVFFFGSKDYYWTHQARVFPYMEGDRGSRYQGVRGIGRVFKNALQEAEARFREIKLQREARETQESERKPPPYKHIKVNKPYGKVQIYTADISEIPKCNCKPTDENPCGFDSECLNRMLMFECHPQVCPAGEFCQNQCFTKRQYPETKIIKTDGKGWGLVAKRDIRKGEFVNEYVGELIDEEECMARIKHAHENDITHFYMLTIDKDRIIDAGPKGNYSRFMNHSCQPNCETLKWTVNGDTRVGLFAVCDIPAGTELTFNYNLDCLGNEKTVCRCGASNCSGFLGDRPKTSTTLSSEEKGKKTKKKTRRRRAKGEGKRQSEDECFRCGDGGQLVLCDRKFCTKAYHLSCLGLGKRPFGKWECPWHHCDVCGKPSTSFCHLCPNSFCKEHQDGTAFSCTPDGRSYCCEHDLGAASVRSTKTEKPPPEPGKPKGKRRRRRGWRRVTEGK

AUC at 24 h [1]: 150 ng·h/mL | half-life [2]: 39.6 min | IC50 [3]: > 20 µM | Cmax [4]: 433 ng/mL | IC50 [7]: > 20 µM | AUC at 24 h [8]: 204 ng·h/mL | IC50 [9]: > 20 µM | IC50 [11]: 3.1 µM | inhibition [12]: Active | MRT [13]: 23.8 min | IC50 [15]: > 20 µM | half-life [17]: 33.6 min | IC50 [18]: > 20 µM | Tmax [19]: 4.98 min | IC50 [21]: > 20 µM
Structure (SMILES): Cl.Nc1cccc2c(S(=O)(=O)NCc3ccccc3)cccc12
Activity (Jurkat): Active | Activity (HL-60): Active | Activity (U2932): Active | Activity (WSUDLCL2): Active | Activity (RS4-11 [5]): Not toxic | Activity (NCI-H929): Active | inhibition in vivo at 50 mg/kg (RS4-11 [6]): 37.2% | Activity (Pfeiffer): Active | viability at 5 µM (MV4-11 [10]): 94.4% | Activity (MOLT-4): Active | inhibition in vivo at 25 mg/kg (RS4-11 [14]): 43.6% | Activity (OCI-AML-5): Active | Activity (RS4-11 [16]): Tde | viability at 10 µM (MV4-11 [20]): 94% | Activity (OPM-2): Active

Source: ChEMBL document CHEMBL4825702, “5-Aminonaphthalene derivatives as selective nonnucleoside nuclear receptor binding SET domain-protein 2 (NSD2) inhibitors for the treatment of multiple myeloma” (Eur J Med Chem, 2021)
